The values below come from ChEMBL document CHEMBL3826950, “Design and development of new class of Mycobacterium tuberculosisl-alanine dehydrogenase inhibitors” (Bioorg Med Chem, 2016).

The structures appear in SMILES notation. In brackets after ≈: the same amount, converted by molar mass. Activity calls are given as the source filed them. The rule behind the calls is not given here. A value given as a limit tells only on which side of the number the result lay.

The nature of data set [1]: Cytotoxicity against mouse RAW264.7 cells assessed as reduction in cell viability at 25 uM measured after 48 hrs by MTT assay. In kind it is cell-based. The note with it: read-out: INH. In a few lines:
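RAW 264.7 cells were grown in RPMI with 10% FBS and penicillin/streptomycin, seeded at about 5000 cells/well on poly-L-lysine, and held 24 h at 37 °C in 5% CO2. Compound exposure lasted 48 h. MTT (0.5 mg/ml) was added for 3 h and formazan was read at 595 nm.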
For orientation: Formazan colour is commonly taken as a measure of viable cells.

In data set [2] the test system is Mycobacterium tuberculosis. The data set can be described thus: Antibacterial activity against actively replicative Mycobacterium tuberculosis H37Rv measured after 7 days by MABA assay. In kind it is functional. The following applies: 168 h. Put shortly:
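Serial two-fold dilutions in 7H9-S were tested against replicating M. tuberculosis H37Rv (ATCC 27294) at 37 °C for 7 days. Alamar blue was then added and plates were incubated overnight. MIC was the lowest concentration that prevented the blue-to-pink colour change.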

The nature of data set [3]: Inhibition of Mycobacterium tuberculosis L-AlaDH assessed as NADH production by spectrophotometric method. Put shortly: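 Oxidative deamination of L-alanine to pyruvate was followed by NADH absorbance at 340 nm at 37 °C. Background was read from reaction mix without enzyme. Compounds were tested across a 25 to 0.5 range to derive IC50.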
Data set [4] relates to Mycobacterium tuberculosis. Kind of data set: Antibacterial activity against nutrient-starved dormant Mycobacterium tuberculosis H37Rv assessed in log reduction in bacterial count at 10 ug/ml measured after 7 days by MPN assay relative to control. In kind it is functional. In a few lines: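 H37Rv was grown in 7H9/OADC, washed, and starved in PBS in sealed bottles at 37 °C for 6 weeks. The starved culture was treated for 7 days at 37 °C, then diluted 10-fold to 10^-6 in 7H9/OADC and plated in triplicate. After 28 days at 37 °C, wells with growth were scored and MPN was calculated (n = 3).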

One may read the MIC as the lowest concentration that inhibits growth of the organism. The term IC50 denotes the concentration at which inhibition is half-maximal.

With `O=C(NN1C(C(=O)Nc2ccc(Cl)c(Cl)c2)CC1C(=O)Nc1ccc(Cl)c(Cl)c1)c1ccncc1` (centres undefined), the cytotoxicity at 48 h, 25 µM in data set [1] amounted to 49.5%. The compound further showed a minimum inhibitory concentration (MIC) in data set [2] of 1.41 µM (≈ 0.78 µg/mL). Moreover, in data set [3], the IC50 came out at 13.7 µM.
On to `O=C(NN1C(C(=O)Nc2nc3ccccc3s2)CC1C(=O)Nc1nc2ccccc2s1)c1ccccc1` (centres undefined), for which the outcome in data set [4] was inactive. The cytotoxicity at 48 h, 25 µM in data set [1] was determined as 12.3%. In data set [2], this compound returned an MIC of 5.93 µM (≈ 3.13 µg/mL). Also, the IC50 in data set [3] is above 25 µM.
As to `Cc1cccc(NC(=O)C2CC(C(=O)Nc3cccc(C)n3)N2NC(=O)c2ccncc2)n1` (centres undefined), the cytotoxicity at 48 h, 25 µM in data set [1] is 3.89%. Also, the MIC in data set [2] worked out at 3.51 µM (≈ 1.56 µg/mL). Moreover, the IC50 in data set [3] was found to be 14.6 µM.
On to `NNC(=O)c1ccncc1` [ISONIAZID], for which the “Log reduction in bacterial count” value in data set [4] came to 1.5. Moreover, in data set [2], inhibition of growth (MIC) required 0.72 µM (≈ 0.0987 µg/mL).
On to `O=C(NN1C(C(=O)Nc2ccccn2)CC1C(=O)Nc1ccccn1)c1ccncc1` (centres undefined), for which, in data set [1], the cytotoxicity at 48 h, 25 µM came to 7.68%. The MIC in data set [2] worked out at 3.74 µM (≈ 1.56 µg/mL). The half-maximal inhibitory concentration (IC50) in data set [3] came to 9.47 µM.
In the same order, the values of `O=C(NN1C(C(=O)NCCc2ccccc2)CC1C(=O)NCCc1ccccc1)c1ccncc1` (centres undefined) are 42.3%, 26.5 µM (≈ 12.5 µg/mL) and 4.75 µM.
Turning to `COc1c(N2C[C@@H]3CCCN[C@@H]3C2)c(F)cc2c(=O)c(C(=O)O)cn(C3CC3)c12` [MOXIFLOXACIN], the “Log reduction in bacterial count” value in data set [4] came out at 2.8. This compound also displayed an MIC in data set [2] of 1.24 µM (≈ 0.498 µg/mL).
On to `Cc1ccc2[nH]c(/C(C#N)=C/c3ccc(-c4cc(C(=O)O)cc(C(=O)O)c4)o3)nc2c1`, for which the IC50 in data set [3] came out at 15.6 µM.
Still for that read-out and setting: as for `Cc1cccc(/C=N/NC2=Nc3[nH]c4ccc(C)cc4c3NN2)c1`, the figure is 18.2 µM.
As to `Cc1ccc(NC(=O)C2CC(C(=O)Nc3ccc(C)cc3C)N2NC(=O)c2ccncc2)c(C)c1` (centres undefined), the cytotoxicity at 48 h, 25 µM in data set [1] amounted to 19.3%. Also, in data set [2], the lowest concentration to inhibit growth (MIC) was 13.3 µM (≈ 6.26 µg/mL). Besides, the IC50 in data set [3] came out at 4.38 µM.
As to `Cc1cccc(C)c1NC(=O)C1CC(C(=O)Nc2c(C)cccc2C)N1NC(=O)c1ccncc1` (centres undefined), in data set [1], the cytotoxicity at 48 h, 25 µM came out at 26.6%. In data set [2], this compound gave an MIC of 3.31 µM (≈ 1.56 µg/mL). Also, the half-inhibitory concentration (IC50) in data set [3] turned out to be 9.69 µM.
In the same order, the values of `COc1ccc(NC(=O)C2CC(C(=O)Nc3ccc(OC)cc3OC)N2NC(=O)c2ccncc2)c(OC)c1` (centres undefined) are 48.9%, 46.7 µM (≈ 25 µg/mL) and 11.7 µM.
As to `O=C(NN1C(C(=O)Nc2nc3ccccc3s2)CC1C(=O)Nc1nc2ccccc2s1)c1ccncc1` (centres undefined), the “Log reduction in bacterial count” value in data set [4] is given as 2. Moreover, the cytotoxicity at 48 h, 25 µM in data set [1] came out at 34.7%. The compound further showed an MIC in data set [2] of 11.8 µM (≈ 6.25 µg/mL). The half-maximal inhibitory concentration (IC50) in data set [3] worked out at 3.83 µM.
`CC[C@@H](CO)NCCN[C@@H](CC)CO` [ETHAMBUTOL] had an MIC in data set [2] of 7.64 µM (≈ 1.56 µg/mL).
Regarding `COc1ccc(Nc2nc(Nc3ccc4c(=O)[nH][nH]c(=O)c4c3)c3cccnc3n2)cc1`, the IC50 in data set [3] amounted to 23.3 µM.
With `O=C(NN1C(C(=O)Nc2ccccc2)CC1C(=O)Nc1ccccc1)c1ccncc1` (centres undefined), the “Log reduction in bacterial count” value in data set [4] amounted to 1.6. The cytotoxicity at 48 h, 25 µM in data set [1] was found to be 19.8%. The same compound registered an MIC in data set [2] of 15.1 µM (≈ 6.26 µg/mL). Also, the IC50 in data set [3] was 9.22 µM.
For `O=C(NN1C(C(=O)Nc2ccc(Cl)cc2)CC1C(=O)Nc1ccc(Cl)cc1)c1ccncc1` (centres undefined), in data set [1], the cytotoxicity at 48 h, 25 µM was determined as 32.9%. Also, in data set [2], inhibition of growth (MIC) required 51.6 µM (≈ 25 µg/mL). For the same compound, the IC50 in data set [3] is 5.56 µM.
The matching figures for `O=C(NN1C(C(=O)NCc2ccccc2)CC1C(=O)NCc1ccccc1)c1ccncc1` (centres undefined): 49.3%, 28.2 µM (≈ 12.5 µg/mL) and 10.2 µM.
With `CO[C@H]1/C=C/O[C@@]2(C)Oc3c(C)c(O)c4c(O)c(c(/C=N/N5CCN(C)CC5)c(O)c4c3C2=O)NC(=O)/C(C)=C\C=C\[C@H](C)[C@H](O)[C@@H](C)[C@@H](O)[C@@H](C)[C@H](OC(C)=O)[C@@H]1C` [RIFAMPIN], the “Log reduction in bacterial count” value in data set [4] came to 2.2. The compound further came in with an MIC in data set [2] of 0.15 µM (≈ 0.123 µg/mL).
In the case of `COc1ccc(C(=O)Nc2ccccc2)cc1Nc1nc(Nc2ccccn2)nc2ncccc12`, in data set [3], the IC50 came to 22.1 µM.
With `O=C(NN1C(C(=O)Nc2ccc(Br)cc2)CC1C(=O)Nc1ccc(Br)cc1)c1ccncc1` (centres undefined), the result in data set [4] was inactive. The cytotoxicity at 48 h, 25 µM in data set [1] was 19.7%. Further, the MIC in data set [2] came to 2.72 µM (≈ 1.56 µg/mL). Moreover, the IC50 in data set [3] was above 25 µM.
